Reference: ChEMBL document CHEMBL5214909

What was measured:
[1] = test system: Huh-7; test: Cytotoxicity against human Huh-7 cells by CytoTox 96 nonradioactive cytotoxicity assay; assay type: functional
How it was run: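 Confluent cells were exposed to compound at 1 to 100 μM for 72 h, and cytotoxicity was read with the CytoTox 96 nonradioactive kit. CC50 came from a variable-slope fit, averaged over at least two determinations.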

[2] = Inhibition of MERS-CoV 3CLpro; set-up: species or system Middle East respiratory syndrome-related coronavirus
[3] = target: Replicase polyprotein 1ab (Severe acute respiratory syndrome coronavirus 2, UniProt P0DTD1); test: Inhibition of SARS-CoV-2 3CLpro using FAM-SAVLQ/SG-QXL520 as substrate measured after 1 hr by fluorescence based microplate reader analysis
How it was run: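 The protease was full-length, codon-optimized SARS-CoV-2 3CLpro with an N-terminal His6 tag, expressed from pET-28a(+). It was preincubated with serial inhibitor dilutions or DMSO for 1 h at 37 °C in 20 mM HEPES pH 8, 200 mM NaCl, 0.4 mM EDTA, 60% glycerol and 6 mM DTT. Substrate was then added. Fluorescence (ex 480/em 520 nm) was read 1 h later, minus a no-protease background. IC50 came from a variable-slope fit, averaged over at least two determinations.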

[4] = test system: SARS-CoV-2; test: Antiviral activity against SARS-CoV-2 infected in African green monkey Vero E6 cells measured after 48 to 72 hrs; assay type: functional, organism-based; settings: Severe acute respiratory syndrome coronavirus 2, Vero C1008

Structure (SMILES)	CC50 [1] [nM]	IC50 [2] [nM]	IC50 [3] [nM]	EC50 [4] [nM]
CC(C)C[C@H](NC(=O)OCC1CC2CCC1C2)C(=O)N[C@@H](C[C@@H]1CCNC1=O)C(O)S(=O)(=O)O (single isomer, unassigned)	> 100000	58	–	–
[2H]C([2H])(OC(=O)N[C@@H](CC(C)C)C(=O)N[C@@H](C[C@H]1CCNC1=O)C(O)S(=O)(=O)[O-])C12CC3CC(CC(O)(C3)C1)C2.[Na+] (stereo not given in full)	> 100000	–	780	–
[2H]C([2H])(OC(=O)N[C@@H](CC(C)C)C(=O)N[C@H](C=O)C[C@H]1CCNC1=O)C1CC2CCCC(C2)C1 (stereo not given in full)	> 100000	–	290	–
[2H]C([2H])(OC(=O)N[C@@H](CC(C)C)C(=O)N[C@H](C=O)CC1CCNC1=O)C12CCC(CCCCC)(CC1)CC2 (single isomer, unassigned)	20000	–	–	–
CC(C)C[C@H](NC(=O)OCC1CC2CCCC(C2)C1)C(=O)N[C@H](C=O)C[C@H]1CCNC1=O (stereo not given in full)	> 100000	52	180	35
[2H]C([2H])(OC(=O)N[C@@H](CC(C)C)C(=O)N[C@H](C=O)C[C@H]1CCNC1=O)C12CC3CC(CC(O)(C3)C1)C2	> 100000	–	740	–
[2H]C([2H])(OC(=O)N[C@@H](CC(C)C)C(=O)N[C@@H](C[C@H]1CCNC1=O)C(O)S(=O)(=O)[O-])C1CC2CCCC(C2)C1.[Na+] (stereo not given in full)	> 100000	–	290	–
CC(C)C[C@H](NC(=O)OCC1CC2CCC1C2)C(=O)N[C@H](C=O)C[C@@H]1CCNC1=O (single isomer, unassigned)	> 100000	63	–	–
CC(C)C[C@H](NC(=O)OCC12CC3CC(CC(C3)C1)C2)C(=O)N[C@@H](C[C@H]1CCNC1=O)C(O)S(=O)(=O)O (stereo not given in full)	> 100000	53	150	–
CCCCCC12CCC(COC(=O)N[C@@H](CC(C)C)C(=O)N[C@H](C=O)C[C@@H]3CCNC3=O)(CC1)CC2 (single isomer, unassigned)	21000	–	–	–
CC(C)C[C@H](NC(=O)OCC1C[C@@H]2C=CC[C@H](C1)C2)C(=O)N[C@@H](C[C@@H]1CCNC1=O)C(O)S(=O)(=O)O (single isomer, unassigned)	> 100000	–	–	–
CC(C)C[C@H](NC(=O)OC1CC2CCC(C1)N2C(=O)OCc1ccccc1)C(=O)N[C@@H](C[C@H]1CCNC1=O)C(O)S(=O)(=O)O (stereo not given in full)	> 100000	–	370	–
CC(C)C[C@H](NC(=O)OCC12CC3CC(CC(O)(C3)C1)C2)C(=O)N[C@H](C=O)C[C@H]1CCNC1=O	> 100000	–	820	–
CC(C)C[C@H](NC(=O)OCC1CC2C=CC1C2)C(=O)N[C@@H](C[C@@H]1CCNC1=O)C(O)S(=O)(=O)O (single isomer, unassigned)	> 100000	–	–	–
CC(C)C[C@H](NC(=O)OCC12CC3CC(CC(O)(C3)C1)C2)C(=O)N[C@@H](C[C@H]1CCNC1=O)C(O)S(=O)(=O)O (stereo not given in full)	> 100000	–	1030	–
CCCCCC12CCC(COC(=O)N[C@@H](CC(C)C)C(=O)N[C@@H](C[C@@H]3CCNC3=O)C(O)S(=O)(=O)O)(CC1)CC2 (single isomer, unassigned)	21000	–	–	–
CC(C)C[C@H](NC(=O)OCC1C[C@@H]2C=CC[C@H](C1)C2)C(=O)N[C@H](C=O)C[C@@H]1CCNC1=O (single isomer, unassigned)	> 100000	–	–	–
[2H]C([2H])(OC(=O)N[C@@H](CC(C)C)C(=O)N[C@H](C=O)C[C@H]1CCNC1=O)C12CC3CC(CC(C3)C1)C2	> 100000	–	290	–
CC(C)C[C@H](NC(=O)OC1CC2CCC(C1)N2C(=O)OC(C)(C)C)C(=O)N[C@H](C=O)C[C@H]1CCNC1=O (stereo not given in full)	> 100000	–	1900	–
[2H]C([2H])(OC(=O)N[C@@H](CC(C)C)C(=O)N[C@@H](CC1CCNC1=O)C(O)S(=O)(=O)O)C1CC2C=CCC(C2)C1 (single isomer, unassigned)	> 100000	–	–	–
CC(C)C[C@H](NC(=O)OCCC12CC3CC(CC(C3)C1)C2)C(=O)N[C@H](C=O)C[C@H]1CCNC1=O	> 100000	–	270	–
[2H]C([2H])(OC(=O)N[C@@H](CC(C)C)C(=O)N[C@H](C=O)CC1CCNC1=O)C1CC2C=CCC(C2)C1 (single isomer, unassigned)	> 100000	–	–	–
CC(C)C[C@H](NC(=O)OC1CC2CCC(C1)N2C(=O)OCc1ccccc1)C(=O)N[C@H](C=O)C[C@H]1CCNC1=O (stereo not given in full)	> 100000	–	390	–
CC(C)C[C@H](NC(=O)OC1CC2CCC(C1)N2C(=O)OC(C)(C)C)C(=O)N[C@@H](C[C@H]1CCNC1=O)C(O)S(=O)(=O)O (stereo not given in full)	> 100000	–	1710	–
CC(C)C[C@H](NC(=O)OCCC12CC3CC(CC(C3)C1)C2)C(=O)N[C@@H](C[C@H]1CCNC1=O)C(O)S(=O)(=O)O (stereo not given in full)	> 100000	–	250	–
CC(C)C[C@H](NC(=O)OCC1CC2C=CC1C2)C(=O)N[C@H](C=O)C[C@@H]1CCNC1=O (single isomer, unassigned)	> 100000	–	–	–
CC(C)C[C@H](NC(=O)OCC12CC3CC(CC(C3)C1)C2)C(=O)N[C@H](C=O)C[C@H]1CCNC1=O	> 100000	55	180	–
CC(C)C[C@H](NC(=O)OCC1C[C@H]2CCC[C@@H](C1)C2)C(=O)N[C@@H](C[C@@H]1CCNC1=O)C(O)S(=O)(=O)O (single isomer, unassigned)	> 100000	49	–	32
[2H]C([2H])(OC(=O)N[C@@H](CC(C)C)C(=O)N[C@@H](CC1CCNC1=O)C(O)S(=O)(=O)O)C12CCC(CCCCC)(CC1)CC2 (single isomer, unassigned)	23000	–	–	–
[2H]C([2H])(OC(=O)N[C@@H](CC(C)C)C(=O)N[C@@H](C[C@H]1CCNC1=O)C(O)S(=O)(=O)[O-])C12CC3CC(CC(C3)C1)C2.[Na+] (stereo not given in full)	> 100000	–	270	–
